Test results taken from ChEMBL document CHEMBL1138087, “Synthesis and evaluation of N-aryl pyrrolidinones as novel anti-HIV-1 agents. Part 1” (Bioorg Med Chem Lett, 2006).

Experiments:
[1] = tested on: Human immunodeficiency virus 1; assay: Selectivity for wild type HIV1 virus over HIV1 L100I mutant; type: functional
[2] = tested on: Human immunodeficiency virus 1; assay: Selectivity for wild type HIV1 virus over HIV1 Y181C mutant; type: functional
[3] = tested on: Human immunodeficiency virus 1; assay: Antiviral activity against wild type HIV1 virus; type: functional, organism-based
Summary of the method: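 HEK 293T cells grown in DMEM with 10% FBS and Pen/Strep/Glutamine. Seeded at 700 cells/well, cultured 24 h at 37 °C under 5% CO₂. Serially diluted compound in DMSO added, then 1 h at 37 °C. HIV reporter virus added at MOI about 1.0, cells cultured a further 48 h at 37 °C. Luciferase read-out with Bright-Glo reagent.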

[4] = tested on: Human immunodeficiency virus 1; assay: Selectivity for wild type HIV1 virus over HIV1 K103N mutant; type: functional
[5] = tested on: Human immunodeficiency virus 1; assay: Antiviral activity against HIV1 K103N/L100I mutant; type: functional, organism-based
Summary of the method: (§1)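 HEK 293T cells grown in DMEM with 10% FBS and Pen/Strep/Glutamine. Cells seeded at 700 cells/well and cultured 24 h at 37 °C under 5% CO₂. Compounds serially diluted in DMSO were added and incubated 1 h at 37 °C. Cells were then infected with HIV reporter virus at MOI ~1.0 and cultured a further 48 h at 37 °C. Read-out was luciferase activity (Bright-Glo).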

HEK293 = assay: Cytotoxicity against HEK293T cells; type: functional; settings: Homo sapiens
Summary of the method: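 293T cells seeded at 700 cells/well and cultured 24 h at 37 °C under 5% CO₂. Serially diluted compound in DMSO added to uninfected cells, then a further 48 h at 37 °C. Viability read by fluorescence after Alamar Blue (diluted 1:1 in DMEM) and 4 h at room temperature.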

[6] = tested on: Human immunodeficiency virus 1; assay: Antiviral activity against HIV1 L100I mutant; type: functional, organism-based; summary of the method: as §1
[7] = tested on: Human immunodeficiency virus 1; assay: Antiviral activity against HIV1 Y181C mutant; type: functional, organism-based; summary of the method: as §1
[8] = tested on: Human immunodeficiency virus 1; assay: Antiviral activity against HIV1 K103N mutant; type: functional, organism-based; summary of the method: as §1
[9] = tested on: Human immunodeficiency virus 1; assay: Selectivity for wild type HIV1 virus over HIV1 K103N/L100I mutant; type: functional
[10] = molecular target: Human immunodeficiency virus type 1 reverse transcriptase (Human immunodeficiency virus 1, UniProt Q72547); assay: Inhibition of HIV1 reverse transcriptase

IC50 [10] | Compound | Selectivity ratio [1] | Selectivity ratio [2] | EC50 [3] | Selectivity ratio [4] | EC50 [5] | CC50 (HEK293) | EC50 [6] | EC50 [7] | EC50 [8] | Selectivity ratio [9]
– | COc1ccc([C@H]2CC(=O)N(c3cccc(NS(=O)(=O)c4cccc(C)c4)c3)C2)cc1OC1CCCC1 | 0.3 | 6.2 | 46 nM | 3.4 | 19 nM | > 10000 nM | 14 nM | 284 nM | 158 nM | 0.41
– | COc1ccc([C@H]2CC(=O)N(c3cccc(NS(=O)(=O)c4ccccc4F)c3)C2)cc1OC1CCCC1 | 0.53 | 21 | 64 nM | 4.2 | 41 nM | > 10000 nM | 34 nM | 1500 nM | 269 nM | 0.64
– | COc1ccc([C@H]2CC(=O)N(c3cccc(NS(=O)(=O)c4ccccc4Cl)c3)C2)cc1OC1CCCC1 | 0.45 | 13 | 42 nM | 4 | 28 nM | > 10000 nM | 19 nM | 557 nM | 170 nM | 0.67
– | Cc1ccnc2c1NC(=O)c1cccnc1N2C1CC1 [NEVIRAPINE] | 3.2 | > 200 | 50 nM | 101 | 4390 nM | > 10000 nM | 164 nM | > 10000 nM | 5050 nM | 88
– | COc1ccc([C@H]2CC(=O)N(c3cccc(NS(=O)(=O)c4ccccc4Br)c3)C2)cc1OC1CCCC1 | 0.38 | 19 | 42 nM | 6.9 | 22 nM | > 10000 nM | 16 nM | 794 nM | 292 nM | 0.52
2000 nM | COc1ccc([C@H]2CC(=O)N(c3cccc(N)c3)C2)cc1OC1CCCC1 | – | – | 125 nM | – | – | > 10000 nM | – | – | – | –
– | COc1ccc([C@H]2CC(=O)N(c3cccc(NS(=O)(=O)c4cc(Br)c(Cl)s4)c3)C2)cc1OC1CCCC1 | 0.84 | 16 | 46 nM | 12 | 95 nM | > 10000 nM | 39 nM | 753 nM | 542 nM | 2
